# Assay results reported in the EternaBench riboswitch data.
# Tested on: MS2 coat protein
# Experiment: apparent Kd, MS2 coat protein; higher = weaker binding; RNA-MaP array; FMN 200 µM where present
# In short: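 Apparent Kd: the median of filtered binding-curve fits from single clusters. Designs were transcribed on Illumina sequencing-chip clusters by stalled E. coli RNA polymerase and titrated with SNAP-549-labelled MS2 coat protein from 0.7 or 1.5 nM, doubling to 3 µM, in 100 mM Tris-HCl pH 7.5, 80 mM KCl, 4 mM MgCl2, BSA, DTT, yeast tRNA and Tween-20. Each series ran without and then with constant ligand, and green signal was normalised to red-channel RNA signal and control-cluster median Fmax.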
# [1] = designed as: ON switch for flavin mononucleotide, no ligand
# [2] = ligand present: flavin mononucleotide, designed as: ON switch for flavin mononucleotide
# [3] = designed as: OFF switch for flavin mononucleotide, no ligand
# [4] = ligand present: flavin mononucleotide, designed as: OFF switch for flavin mononucleotide
Sequence,apparent Kd [1] [nM],apparent Kd [2] [nM],apparent Kd [3] [nM],apparent Kd [4] [nM]
AAAAAAAAAGUGCAGGAUAUCCUCAUGGCUACAUGAGGAUCACCCAUGUGAAGAAAAGCACAUGAGGAGAAGGGCACAAAAAAAAA,23.4,12.3,–,–
AAAAAAAAUGUGUAGGAUAUCAGUAAAAAUACAUGAGGAUCACCCAUGUUCAAAAAAAAAAAAACUGAGAAGGACGUGGAUGGUCC,79,59.9,–,–
AAAAAACAUGAGGAUCACCCAUGUAAAAAAAUCGCAGGAUAUACGGUCGCGAAAGCGACCGUAGAAGGGCGAUCCU,251,94.8,–,–
AAAAAACAUGAGGAUCACCCAUGUCCAAAAAAAAAAGGAUAUGCAAAAAAAAAAAAAAAAGCAGAAGGUUUAAAAA,68.4,74.7,–,–
AAAAAACAUGAGGAUCACCCAUGUGAGGAUAUCCAAAAGUUAAAUAAAAAGACGAAAAGGAGAAGGCGCAAAAA,–,–,110,84.2
AAAAAGCGAGGAUAUACAUAGCUAAGACAUGUAAGCGAAAAACAUGAGGAUCACCCAUGUAGAAGGCGCAAAAA,–,–,17.7,18.2
AAAAAGGCAGGAUAUACAUGAGGAUCACCCAUGUAGUUGACAAAAAAGAGUCAACAGUGUAGAAGGGCCAAAAA,–,–,19.3,24.6
AAAAAGGGAGGAUAUACAUGAGGAUCACCCAUGUAUCAGACGAAAAAGAGUCUGAAGUGUAGAAGGCCCAAAAA,–,–,18.3,27.4
AAAACAUGAGGAUCACCCAUGUAAAGAUCGGUUAAUAGAGGUGAGGAUAUACGAAGUUAAAGCUGGUAGAAGGCACUGGGUACA,78.5,51.3,–,–
AAAACAUGAGGAUCACCCAUGUAUAGAUCGGUUGAUAGGAGUGAGGAUAUGCUUAAAAUAAGGUAGCAGAAGGCACUGGGUACA,37.1,40.1,–,–
AAAACAUGAGGAUCACCCAUGUUAAGAUCGGUCAAUAGAAGUGAGGAUAUACGAAGUUAAGGCUGGUAGAAGGCACUGGGUACA,43.5,37.1,–,–
AAAACAUGAGGAUCACCCAUGUUUAGAUCGGUCGAUAGAAGUGAGGAUAUACGAAGUUAAGGCUGGUAGAAGGCACUGGGUACA,39.8,33.3,–,–
AAAACCAGAGGAUAUGCGCAUAGAUCAGACUUUGUUUCUUAACAUGAGGAUCACCCAUGUAGAAGGCUGUAAAA,–,–,17.3,15.4
AAAACGUCAGGAUAUCCAAUAUAUGACAUGAGGAUCACCCAUGUUUCCACUCGUACCUCCGGAGAAGGGACAAAUA,–,–,41.5,34
AAAACGUGAGGAUAUGCACCAACCAAGGUUUUUCGGGUACGACAUGAGGAUCACCCAUGUAGAAGGCACGAAAA,–,–,16.2,12.9
AAAAGAACGGCAGGAUAUGCAAGCACUGACCUCCCAAAAUAAAGAAACAUGAGGAUCACCCAUGUGCAGAAGGGCCAAAAGUGC,–,–,13.6,12.3
AAAAGACAUGAGGAUCACCCAUGUCAAAACGUGGGAGGAUAUGUAUGGAAACCAGACUGUACAGAAGGCCUCUGUC,41.7,131,–,–
AAAAGACAUGAGGAUCACCCAUGUCAAGACAUAGGAGGAUAUGUCUGGAAAAAAGACUGGACAGAAGGCCUUUGUC,19.9,17.4,–,–
AAAAGACAUGAGGAUCACCCAUGUGAAAACGUAGGAGGAUAUGUAUGGAAACCAUACUGUACAGAAGGCCUUUGUC,28.1,29.7,–,–

Sequence,apparent Kd [1] [nM],apparent Kd [2] [nM],apparent Kd [3] [nM],apparent Kd [4] [nM]
AAAAGAGUAGGAUAUCUGACGCGAAACAUGAGGAUCACCCAUGUAGGGCGGUCCUGCUUAAGAGAAGGGCUCAAAU,–,–,99.6,230
AAAAGGUCAGGAUAUGCGAGCGGCAGGGAGGCAGGUCGGUGGCAGAAGGGACAUGAGGAUCACCCAUGUUAAAA,–,–,35,34.1
AAAAGUUAAGGAUAUACAGGGAGCCGCGGCGACUCGCCGCAACAUGAGGAUCACCCAUGUAGAAGGUAGCCAAA,–,–,27.6,62.8
AAAAUAAGAACAGGAUAUGUGGGUUCGAAAAGCAAAGCUUUCCACAUGAGGAUCACCCAUGUGCCACAGAAGGGUUCGGGUGAU,69.1,27.4,–,–
AAAAUAAGAACAGGAUAUGUGGGUUCGAAGAGCAAAACUCUCCACAUGAGGAUCACCCAUGUGCCACAGAAGGGUUCGGGUGAU,66.9,12.4,–,–
AAAAUAAGGCGAGGAUAUCGACAGCAUGUGUGACGAGAAGGCGCGAUAGGUGGGUUCCUUGACAUGAGGAUCACCCAUGUAGAA,–,–,65.7,114
AAAAUCAAUAGAGGAUAUUCAUACACUACAUACGGAGAAGGCUAACAAUCAUGAGGACAUGAGGAUCACCCAUGUUGUGACCAU,25.9,17.1,–,–
AAAAUGGUACAGAAGGCGGAGCCCAACAUGAGGAUCACCCAUGUAUGGGUGUCGUCAGUAGUUACCGAGGAUAUGUAUCGGUAU,–,–,6.42,7.1
AAAAUGUGAGGAUAUGCGAAGGCGUCUGAUAGACGAGGCUAGCAGAAGGCACAUGAGGAUCACCCAUGUCCAAA,–,–,40.3,60.3
AAACAAGGAUCAGGAUAUGUGAAAGUAGACCGACAUGAGGAUCACCCAUGUACGACAAGACUCGUACAGAAGGGAUGCACAUGA,73.3,165,–,–
AAACACGGACAUGAGGAUCACCCAUGUGGCGAAAGCCUUGGGAGAAGGAUUAAUGCAAAGCAUAAAUAGGAUAUUCAUACCGUG,1270,243,–,–
AAACACGGACAUGAGGAUCACCCAUGUGGCGAAAGCCUUGGGAGAAGGCAGUAUGCAAAGCAUUCUGAGGAUAUCCAUACCGUG,18.4,6.63,–,–
AAACAUGUCCGAGGAUAUCUGGAAACAUUUUCAAGAGAAGGCGGACAUGAGGAUCACCCAUGUCUCUCCUCAUCAAAUCCAAUU,–,–,8.37,51.1
AAACCACAUGAGGAUCACCCAUGUAAAAAUAUGGGAGGAUAUCGGAAUAAAAUAAAGAAACGAGAAGGCCUAAAAA,153,35.9,–,–
AAACUGCAUGUGAGGAUAUGCACCGACUAAACCGGGCAGAAGGCACAUGAGGAUCACCCAUGUCAUCCUAUUGC,–,–,8.62,18.1
AAAGAGGCGGAUCGCAACUACCAGCAGGAUAUGGGUGUUUUUACAUGAGGAUCACCCAUGUACAUCUAGAAGGGUUGGGUGUCC,576,76.6,–,–
AAAGCAACAUGAGGAUCACCCAUGUAGGAUAUCGCUAUUGUAAUCAUGAAACAUGAUUACAAUAGCGAGAAGGACAUAUGGCCC,–,–,10.8,31.7
AAAGGACGAGGAUAUACAUGAGGAUCACCCAUGUAAAAAACAUAAUAAAAGAACUUAUGUAGAAGGCGUCCAAA,–,–,58.6,336
AAAGUACAUGAGGAUCACCCAUGUUGGAACAAAGCAGGAUAUGUACAAAAGGAAAUAAAUACAGAAGGGCUAAGAA,36.5,21.2,–,–

Sequence,apparent Kd [1] [nM],apparent Kd [2] [nM],apparent Kd [3] [nM],apparent Kd [4] [nM]
AAAGUGUGAGGAUAUCCGGGACUGGGCCGGGAGGUUCGGAAGGAGAAGGCACAUGAGGAUCACCCAUGUAACGG,–,–,59.3,44.3
AAAUAAACUAGCAUAAUAUCCUCACAUGAGGAUCACCCAUGUCAGGAUAUUUGUCCUAAAAGGACAGAGAAGGGACGUGCUAGA,–,–,5.07,6.27
AAAUAAGUUGCAGGAUAUUAUUUUUAAUAAAUAUAAGAAGGGCAACAAACCUCACAUGAGGAUCACCCAUGUACCCAUGUAUCU,–,–,64.3,35.6
AAAUACGUAAAGGACACAUGAGGAUCACCCAUGUUUCUGUUCAAGGAUAUGAGGUGAAUGAUCCGUCAGAAGGUGAACUUGCUU,117,624,–,–
AAAUAGCGAGGAUAUACAUGAGGAUCACCCAUGUGGACUGAUGUCGCGUGAUUCAGUGGUAGAAGGUGCUCAAA,–,–,45.4,76.3
AAAUGACAUGAGGAUCACCCAUGUCCACCAAAUGGAGGAUAUUGGACGGCAAAACGUUGUUAAGAAGGCCGAAAUU,27.6,22.3,–,–
AAAUGCGUAAAGGACACAUGAGGAUCACCCAUGUUUCUGUCCAAGGAUAUGAGGUGAAUGAUCCGUCAGAAGGUGGACUUGCUU,114,220,–,–
AAAUUUAACGAAGGAUAUGCUAACAUGAGGAUCACCCAUGUGUGCUUUGUGUUGCUGAAAUUGGAGCAGAAGGUCGUAUACAUA,–,–,95.4,145
AACAAUCUAUCUGAGGAUAUCAUGAAAAAAACAUGAGGAUCACCCAUGUGCAGGAAAACUGCAUAUGAGAAGGCAGAUAGAUUGG,618,31.6,–,–
AACAGCUCGUCAGGAUAUACAAUACUGCUUCGGCAGUAUGAUAAGAUAACAUGAGGAUCACCCAUGUAGAAGGGACGAGCUGAA,–,–,6.23,7.47
AACAGUACAGGAUAUACAUGAGGAUCACCCAUGUGAAGAUUAAGUGGUGUACCACUAAGUAGAAGGGUACUGGA,–,–,28.8,126
AACAGUAGAGGAUAUACAUGAGGAUCACCCAUGUGAGAAUUACGUGGCGUACCACGAAGUAGAAGGCUACUGGA,–,–,61.3,302
AACAUACUAUACAUGAGGAUCACCCAUGUUUGGGCACUGUACAGAAGGCACGGGCAAAUGCGAGGUGAGGAUAUGUAGUUAGUG,64.8,18.8,–,–
AACAUGGUACAGAAGGGCAAUUUAUUUAUUUAUUAUUUAGAACAGCAUUGCAGGAUAUGUUUAACAUGAGGAUCACCCAUGUAC,84.4,15.8,–,–
AACCUAUUACAGAAGGCCAGCUACAUGAGGAUCACCCAUGUCGAGUCAUGGAGGAUAUGUAGUAAUUCACUCGCAGAUGAGUAC,29.8,5.33,–,–
AACCUAUUACAGAAGGCCAGCUACAUGAGGAUCACCCAUGUCGAGUCAUGGAGGAUAUGUAGUAAUUUACUCGCAGAUGAGUGC,24.4,4.9,–,–
AACGCGUCAGGAUAUGCCAUAAAUUACCUAAUACAACCAUAGCAGAAGGGACAUGAGGAUCACCCAUGUAAAUA,–,–,32.1,25.2
AACGUGUAAGGAUAUGCUGCUCGUCACAAAAGUGAUGAGUAGCAGAAGGUACAUGAGGAUCACCCAUGUAAAGA,–,–,35.4,73.8
